Laboratory results reported in ChEMBL document CHEMBL1155452, “Oncocin (VDKPPYLPRPRPPRRIYNR-NH2): a novel antibacterial peptide optimized against gram-negative human pathogens” (J Med Chem, 2010).

Experiments:
HeLa = experiment: Cytotoxicity against human HeLa cells at 600 ug/ml after 24 hrs by MTT assay; type: cell-based
In short: (§1)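 HeLa (1.5 × 10^4/well, seeded overnight) or SH-SY5Y (2 × 10^4/well, differentiated 5 days with 10 μM trans-retinoic acid) in DMEM/Ham's F-12 with 5% or 15% FBS. Peptide added at 600 μg/mL for 24 h at 37 °C, 5% CO2. MTT 0.5 mg/mL for 4 h, then SDS/HCl for 16 h; A590 read against 650 nm. Normalized to PBS (100%); DMSO 12% as positive control.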

SH-SY5Y = experiment: Cytotoxicity against human SH-SY5Y cells at 600 ug/ml after 24 hrs by MTT assay; type: cell-based; in short: as §1

| Compound | Activity (HeLa) | Activity (SH-SY5Y) |
| --- | --- | --- |
| CC[C@H](C)[C@H](NC(=O)[C@H](Cc1ccc(O)cc1)NC(=O)[C@@H](NC(=O)[C@@H]1CCCN1C(=O)[C@H](CCCNC(=N)N)NC(=O)[C@H](CC(N)=O)NC(=O)[C@H](CC(N)=O)NC(=O)CN)C(C)C)C(=O)N1CCC[C@H]1C(=O)N[C@@H](CCC(N)=O)C(=O)N1CCC[C@H]1C(=O)N[C@@H](CCCNC(=N)N)C(=O)N1CCC[C@H]1C(=O)N1CCC[C@H]1C(=O)N[C@@H](Cc1cnc[nH]1)C(=O)N1CCC[C@H]1C(=O)N[C@@H](CCCNC(=N)N)C(=O)N[C@@H](CC(C)C)C(=O)O [APIDAECIN] | Non-toxic | Non-toxic |
| H-GKPRPYSPRPTSHPRPIRV-OH [DROSOCIN] | Non-toxic | Non-toxic |
